Results reported in ChEMBL document CHEMBL2321813, “Discovery of allosteric modulators of factor XIa by targeting hydrophobic domains adjacent to its heparin-binding site” (J Med Chem, 2013).
Activity calls are given as the source filed them. The calls are words filed in the database; no cut-off is given here.

Tests used:
Coagulation factor XI [1] = molecular target: T1, Coagulation factor XI (Homo sapiens, UniProt P03951); assay: Inhibition of human factor 11a using S2366 as substrate after 10 mins by spectrophotometry
T1 sequence (P03951 19-387 limits assumed): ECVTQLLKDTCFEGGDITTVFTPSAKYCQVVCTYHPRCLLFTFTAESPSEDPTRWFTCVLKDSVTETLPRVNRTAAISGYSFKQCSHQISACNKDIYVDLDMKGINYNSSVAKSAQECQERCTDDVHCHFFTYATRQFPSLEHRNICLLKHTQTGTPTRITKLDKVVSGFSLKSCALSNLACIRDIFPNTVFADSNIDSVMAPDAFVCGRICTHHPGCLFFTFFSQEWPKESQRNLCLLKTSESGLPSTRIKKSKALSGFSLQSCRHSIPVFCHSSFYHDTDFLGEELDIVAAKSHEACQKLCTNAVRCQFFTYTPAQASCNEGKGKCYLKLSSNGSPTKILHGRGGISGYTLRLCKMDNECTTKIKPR
T1 sequence (P03951 388-625 limits assumed): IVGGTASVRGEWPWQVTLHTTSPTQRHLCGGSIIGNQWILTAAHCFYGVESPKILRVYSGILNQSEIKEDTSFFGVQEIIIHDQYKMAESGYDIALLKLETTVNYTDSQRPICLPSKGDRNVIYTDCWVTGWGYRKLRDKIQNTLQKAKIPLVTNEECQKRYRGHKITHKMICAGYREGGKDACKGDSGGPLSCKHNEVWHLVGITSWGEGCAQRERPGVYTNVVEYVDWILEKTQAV
In short: (§1)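 FXIa at 0.765 nM (final) preincubated 10 min at 37 °C with compound (12 serial dilutions) in 50 mM Tris-HCl pH 7.4, 150 mM NaCl, 0.1% PEG8000, 0.02% Tween80. S2366 (345 μM final) then added. Initial rate read at 405 nm. Fractional residual activity fit to a logistic equation for IC50, Hill slope and ΔY.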

Coagulation factor XI [2] = molecular target: T1, Coagulation factor XI; assay: Inhibition of human factor 11a using S2366 as substrate assessed as residual protease activity after 10 mins by spectrophotometry; in short: as §1
[3] = molecular target: Chymotrypsinogen A (Bos taurus) (UniProt P00766); assay: Inhibition of bovine alpha-chymotrypsin assessed as residual protease activity at 500 uM after 10 mins by spectrophotometry
Coagulation factor XI [4] = molecular target: T1, Coagulation factor XI; assay: Binding affinity to human factor 11a-DEGR by spectrofluorometry
In short: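 Fluorescence titration of active-site dansylated FXIa (FXIa-DEGR, 250 nM) with aliquots of sulfated QAO in 50 mM Tris-HCl pH 7.4, 150 mM NaCl, 0.1% PEG8000 at 37 °C. Emission monitored at 547 nm (λex 345 nm). Change in fluorescence fit to the Hill equation to give apparent KD.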

[5] = molecular target: T2, Serine protease 1 (Bos taurus) (UniProt P00760); assay: Inhibition of bovine trypsin assessed as residual protease activity at 500 uM after 10 mins by spectrophotometry
T2 sequence (whole entry): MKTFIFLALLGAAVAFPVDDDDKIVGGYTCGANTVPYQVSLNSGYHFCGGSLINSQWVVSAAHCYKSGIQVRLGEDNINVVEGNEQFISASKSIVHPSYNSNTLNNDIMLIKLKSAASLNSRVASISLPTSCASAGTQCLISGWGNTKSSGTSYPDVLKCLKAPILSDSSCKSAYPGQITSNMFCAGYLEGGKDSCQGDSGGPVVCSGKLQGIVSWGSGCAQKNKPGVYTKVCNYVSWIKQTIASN

[6] = molecular target: Coagulation factor X (Homo sapiens) (UniProt P00742); assay: Inhibition of human factor 10a assessed as residual protease activity at 500 uM after 10 mins by spectrophotometry
Coagulation factor X (Homo sapiens), sequence (P00742 41-179 limits assumed): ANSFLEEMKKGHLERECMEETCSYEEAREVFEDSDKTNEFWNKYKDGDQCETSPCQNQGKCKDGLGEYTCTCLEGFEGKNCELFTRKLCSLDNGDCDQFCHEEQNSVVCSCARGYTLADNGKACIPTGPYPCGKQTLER
Coagulation factor X (Homo sapiens), sequence (P00742 235-488 limits assumed): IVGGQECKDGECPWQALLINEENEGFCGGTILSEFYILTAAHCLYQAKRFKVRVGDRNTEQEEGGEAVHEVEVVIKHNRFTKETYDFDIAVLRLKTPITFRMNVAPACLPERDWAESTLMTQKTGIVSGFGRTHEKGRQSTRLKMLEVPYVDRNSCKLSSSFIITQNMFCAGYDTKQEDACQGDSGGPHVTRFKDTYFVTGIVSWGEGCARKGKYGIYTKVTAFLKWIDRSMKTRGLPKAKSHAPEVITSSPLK

[7] = molecular target: Prothrombin (Homo sapiens) (UniProt P00734); assay: Inhibition of human thrombin assessed as residual protease activity at 500 uM after 10 mins by spectrophotometry
Plasma = assay: Anticoagulant activity in human plasma assessed as concentration required to double activated partial thromboplastin time; format: functional
In short: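 Citrated pooled normal human plasma. APTT: 10 μL compound mixed with 90 μL plasma and 100 μL prewarmed APTT reagent (0.2% ellagic acid), incubated 4 min at 37 °C, then clotting started with 100 μL prewarmed 25 mM CaCl2. Vehicle control was deionized water and/or organic vehicle. Clot time was read on a fibrometer. Data fit to a quadratic trend line to get the concentration doubling clotting time. Run in duplicate.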

Coagulation factor XI [8] = molecular target: T1, Coagulation factor XI; assay: Inhibition of human wild type full length factor 11a transfected in HEK293 cells using S2366 as substrate assessed as residual protease activity at 3 uM after 10 mins by spectrophotometry
In short: (§2)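 Full-length wild-type FXIa, FXIa catalytic domain, and the Lys529Ala/Arg530Ala/Arg532Ala catalytic domain mutant were recombinant proteins from stably transfected HEK-293 cells, activated with FXIIa. Residual activity was measured by S2366 hydrolysis with 3 μM compound, with or without 30 μM Polybrene.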

Homo sapiens [9] = organism: Homo sapiens; assay: Ratio of IC50 for human recombinant factor 11a catalytic domain Arg530Ala mutant to IC50 for human recombinant factor XIa catalytic domain
In short: (§3)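 Recombinant FXI catalytic domain constructs (wild type, Arg530Ala, Lys529Ala/Arg530Ala/Arg532Ala) were expressed stably in HEK-293 cells. […] Inhibition was measured by S2366 hydrolysis in 50 mM Tris-HCl pH 7.4, 150 mM NaCl, 0.1% PEG8000, 0.02% Tween80 at 37 °C. Dose-response data were fit to the logistic equation.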

Coagulation factor XI [10] = molecular target: T1, Coagulation factor XI; assay: Inhibition of human recombinant factor 11a catalytic domain; in short: as §3
HEK293 [11] = assay: Inhibition of human recombinant factor 11a catalytic domain Lys529Ala/Arg530Ala/Arg532Ala triple mutant transfected in HEK293 cells using S2366 as substrate assessed as residual protease activity at 3 uM after 10 mins by spectrophotometry; in short: as §2
Coagulation factor XI [12] = molecular target: T1, Coagulation factor XI; assay: Inhibition of human recombinant factor 11a catalytic domain transfected in HEK293 cells using S2366 as substrate assessed as residual protease activity at 3 uM after 10 mins by spectrophotometry; in short: as §2
Homo sapiens [13] = organism: Homo sapiens; assay: Ratio of IC50 for human recombinant factor 11a catalytic domain Lys529Ala/Arg530Ala/Arg532Ala triple mutant to IC50 for human recombinant factor XIa catalytic domain; in short: as §3
HEK293 [14] = assay: Inhibition of human recombinant factor 11a catalytic domain Lys535Ala/Lys539Ala double mutant transfected in HEK293 cells; format: cell-based

Structure (SMILES)	IC50 (Coagulation factor XI [1])	Efficacy (Coagulation factor XI [2])	also measured
O=c1c2ccccc2nc(-c2ccc(OS(=O)(=O)O)cc2)n1Cc1cn(CCn2cc(Cn3c(-c4ccc(OS(=O)(=O)O)cc4)nc4ccccc4c3=O)nn2)nn1	305 µM	98%	–
O=c1c2ccccc2nc(-c2cccc(OS(=O)(=O)O)c2)n1CCCn1cc(Cn2c(-c3cccc(OS(=O)(=O)O)c3)nc3ccccc3c2=O)nn1	320 µM	91%	–
O=c1c2ccccc2nc(-c2ccc(OS(=O)(=O)O)cc2)n1CCCCCn1cc(Cn2c(-c3ccc(OS(=O)(=O)O)cc3)nc3ccccc3c2=O)nn1	59 µM	89%	inhibition [3]: inactive; Kd (Coagulation factor XI [4]): 37 µM; inhibition [5]: inactive; inhibition [6]: inactive; inhibition [7]: inactive; 2aPTT (Plasma): 1062 µM
O=c1c2ccccc2nc(-c2ccc(OS(=O)(=O)O)cc2)n1CCCCn1cc(Cn2c(-c3ccc(OS(=O)(=O)O)cc3)nc3ccccc3c2=O)nn1	82 µM	91%	inhibition [3]: inactive; Kd (Coagulation factor XI [4]): 84 µM; inhibition [5]: inactive; inhibition [6]: inactive; inhibition [7]: inactive; 2aPTT (Plasma): 979 µM
O=c1c2ccccc2nc(-c2ccc(OS(=O)(=O)O)cc2)n1CCCCCn1nncc1Cn1c(-c2ccc(OS(=O)(=O)O)cc2)nc2ccccc2c1=O	–	94%	–
O=c1c2ccccc2nc(-c2cccc(OS(=O)(=O)O)c2)n1CCCCn1cc(Cn2c(-c3ccc(OS(=O)(=O)O)cc3)nc3ccccc3c2=O)nn1	91 µM	103%	Kd (Coagulation factor XI [4]): 91 µM
O=c1c2ccccc2nc(-c2ccc(OS(=O)(=O)O)cc2)n1CCCCCCn1cc(Cn2c(-c3ccc(OS(=O)(=O)O)cc3)nc3ccccc3c2=O)nn1	52 µM	97%	inhibition [3]: inactive; Activity (Coagulation factor XI [8]): 4.2%; Ratio IC50 (Homo sapiens [9]): 2; Kd (Coagulation factor XI [4]): 38 µM; inhibition [5]: inactive; inhibition (Coagulation factor XI [10]): Active; Activity (HEK293 [11]): 4.9%; Activity (Coagulation factor XI [12]): 6.3%; Ratio IC50 (Homo sapiens [13]): 5; inhibition [6]: inactive; inhibition [7]: inactive; inhibition (HEK293 [14]): Active; 2aPTT (Plasma): 950 µM
O=c1c2ccccc2nc(-c2cccc(OS(=O)(=O)O)c2)n1CCCCn1cc(Cn2c(-c3cccc(OS(=O)(=O)O)c3)nc3ccccc3c2=O)nn1	102 µM	100%	–
CC(=O)Oc1cccc(-c2nc3ccccc3c(=O)n2Cc2cn(CCCCn3c(-c4cccc(OS(=O)(=O)O)c4)nc4ccccc4c3=O)nn2)c1	> 1000 µM	–	–

More lines, main results first:

IC50 (Coagulation factor XI [1])	Efficacy (Coagulation factor XI [2])	Structure (SMILES)	also measured
216 µM	50%	COc1cc(-c2nc3ccccc3c(=O)n2CCCCn2cc(COc3cc(-c4oc5cc(OS(=O)(=O)O)cc(OC)c5c(=O)c4OS(=O)(=O)O)ccc3OS(=O)(=O)O)nn2)ccc1OS(=O)(=O)O	–
139 µM	95%	COc1cc(-c2nc3ccccc3c(=O)n2CCCCn2cc(Cn3c(-c4ccc(OS(=O)(=O)O)c(OC)c4)nc4ccccc4c3=O)nn2)ccc1OS(=O)(=O)O	–
273 µM	91%	CC(=O)Oc1cc(OS(=O)(=O)O)cc(-c2nc3ccccc3c(=O)n2CCCCn2cc(Cn3c(-c4cc(OS(=O)(=O)O)cc(OS(=O)(=O)O)c4)nc4ccccc4c3=O)nn2)c1	–
> 1000 µM	–	COc1cc(OS(=O)(=O)O)cc2oc(-c3ccc(OS(=O)(=O)O)c(OCc4cn(CCCCn5c(-c6cccc(OS(=O)(=O)O)c6)nc6ccccc6c5=O)nn4)c3)c(OS(=O)(=O)O)c(=O)c12	–
213 µM	93%	O=c1c2ccccc2nc(-c2cccc(OS(=O)(=O)O)c2)n1CCCCn1cc(Cn2c(-c3cc(OS(=O)(=O)O)cc(OS(=O)(=O)O)c3)nc3ccccc3c2=O)nn1	–
> 1000 µM	–	O=c1c2ccccc2nc(-c2cc(OS(=O)(=O)O)cc(OS(=O)(=O)O)c2)n1CCCCn1cc(Cn2c(-c3cc(OS(=O)(=O)O)cc(OS(=O)(=O)O)c3)nc3ccccc3c2=O)nn1	–
159 µM	88%	O=c1c2ccccc2nc(-c2ccc(OS(=O)(=O)O)cc2)n1CCCCn1cc(Cn2c(-c3cccc(OS(=O)(=O)O)c3)nc3ccccc3c2=O)nn1	–
153 µM	96%	CC(=O)Oc1cc(OS(=O)(=O)O)cc(-c2nc3ccccc3c(=O)n2CCCCn2cc(Cn3c(-c4cc(O)cc(OS(=O)(=O)O)c4)nc4ccccc4c3=O)nn2)c1	–
182 µM	88%	COc1cc(-c2nc3ccccc3c(=O)n2CCCCn2cc(Cn3c(-c4cccc(OS(=O)(=O)O)c4)nc4ccccc4c3=O)nn2)ccc1OS(=O)(=O)O	–
407 µM	90%	COc1cc(OS(=O)(=O)O)cc2oc(-c3ccc(OS(=O)(=O)O)c(OCc4cn(CCCCn5c(-c6cc(OC(C)=O)cc(OS(=O)(=O)O)c6)nc6ccccc6c5=O)nn4)c3)c(OS(=O)(=O)O)c(=O)c12	–
